According to ChEMBL document CHEMBL1131384, “Synthesis and structure-activity relationships of potent and orally active 5-HT4 receptor antagonists: indazole and benzimidazolone derivatives” (J Med Chem, 1998):

Key:
[1] = biological target: 5-hydroxytryptamine receptor 4 (Rattus norvegicus) (UniProt Q62758); test: Antagonistic activity by ability to block serotonin induced relaxation (mediated by activation of 5-hydroxytryptamine 4 receptor) in carbamylcholine (10e-6 M) contracted esophagus at a concentration of 10e-6 M.; assay type: functional, tissue-based
Method in brief: (§1)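 Isolated rat esophagus precontracted with carbamylcholine (10^-6 M). Tissue was challenged with serotonin (1 µM) in the presence of the antagonist at a given concentration or of vehicle. Relaxation was recorded as % relaxation to 10^-6 M 5-HT, given as mean ± SEM with the number of determinations.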

[2] = biological target: T1, Adrenergic receptor alpha-1 (Rattus norvegicus) (UniProt P15823+P23944+P43140); test: Binding affinity for Alpha-1 adrenergic receptor in rat aorta determined by block of norepinephrine induced contraction of rat aorta; assay type: tissue-based
[3] = biological target: 5-hydroxytryptamine receptor 4 (Rattus norvegicus) (UniProt Q62758); test: Antagonistic activity evaluated by ability to block serotonin induced relaxation via 5-hydroxytryptamine 4 receptor) in carbamylcholine (10e-6 M) contracted esophagus at a concentration of 0.1 mg/kg (p.o.); assay type: functional, organism-based; design: dose 0.1 mg/kg
Method in brief: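 Rats were dosed with the antagonist by oral gavage. Esophagus was removed 3 h after dosing and challenged ex vivo with serotonin. Read-out was % relaxation of the carbamylcholine-contracted tissue to 10^-6 M 5-HT, given as mean ± SEM with the number of determinations.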

[4] = biological target: 5-hydroxytryptamine receptor 4 (Rattus norvegicus) (UniProt Q62758); test: Antagonistic activity by ability to block serotonin induced relaxation (mediated by activation of 5-hydroxytryptamine 4 receptor) in carbamylcholine (10e-6 M) contracted esophagus at a concentration of 10e-7 M.; assay type: functional, tissue-based; method in brief: as §1
[5] = biological target: 5-hydroxytryptamine receptor 4 (Rattus norvegicus) (UniProt Q62758); test: Antagonistic activity evaluated by ability to block serotonin induced relaxation (mediated by activation of 5-hydroxytryptamine 4 receptor) in carbamylcholine (10e-6 M) contracted esophagus at a concentration of 10e-8 M.; assay type: functional, tissue-based; method in brief: as §1
[6] = biological target: T1, Adrenergic receptor alpha-1 (Rattus norvegicus); test: Affinity for the alpha-1 adrenergic receptor determined by the displacement of [3H]prazosin from rat whole brain tissue.; assay type: tissue-based
[7] = biological target: 5-hydroxytryptamine receptor 4 (Rattus norvegicus) (UniProt Q62758); test: Antagonistic activity evaluated by ability to block serotonin induced relaxation (mediated by activation of 5-hydroxytryptamine 4 receptor) in carbamylcholine (10e-6 M) contracted esophagus at a concentration of 10e-5 M.; assay type: functional, tissue-based; method in brief: as §1
[8] = biological target: 5-hydroxytryptamine receptor 4 (Rattus norvegicus) (UniProt Q62758); test: Antagonistic activity evaluated by ability to block serotonin induced relaxation (via 5-hydroxytryptamine 4 receptor) in carbamylcholine (10e-6 M) contracted esophagus at a concentration of 3*10e-8 M.; assay type: functional
Method in brief: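 Isolated rat esophagus precontracted with carbamylcholine (10^-6 M), then challenged with serotonin (1 μM) in the presence of antagonist at the stated concentration or vehicle. Read-out is % relaxation to serotonin, given as mean ± SEM with the number of determinations.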

[9] = biological target: Serotonin 2 (5-HT2) receptor (Rattus norvegicus) (UniProt P30994+P08909+P14842); test: Binding affinity against 5-hydroxytryptamine 2 receptor in serotonin-induced contraction of the rat aorta; assay type: tissue-based
Serotonin 2 (5-HT2) receptor (Rattus norvegicus), sequence (P08909 whole entry, looked up): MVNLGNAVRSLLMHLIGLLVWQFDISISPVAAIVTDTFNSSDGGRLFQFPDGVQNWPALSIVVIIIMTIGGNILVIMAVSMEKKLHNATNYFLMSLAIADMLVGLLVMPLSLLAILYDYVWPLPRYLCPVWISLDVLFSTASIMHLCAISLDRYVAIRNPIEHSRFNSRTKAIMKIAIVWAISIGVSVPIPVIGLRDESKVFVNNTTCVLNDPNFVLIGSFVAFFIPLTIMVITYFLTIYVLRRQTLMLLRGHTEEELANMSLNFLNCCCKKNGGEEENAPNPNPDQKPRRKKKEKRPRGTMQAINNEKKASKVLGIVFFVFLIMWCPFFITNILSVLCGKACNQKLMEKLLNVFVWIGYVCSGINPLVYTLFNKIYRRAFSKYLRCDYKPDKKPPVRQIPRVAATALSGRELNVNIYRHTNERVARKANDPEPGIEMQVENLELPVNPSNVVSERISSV
Serotonin 2 (5-HT2) receptor (Rattus norvegicus), sequence (P14842 whole entry, looked up): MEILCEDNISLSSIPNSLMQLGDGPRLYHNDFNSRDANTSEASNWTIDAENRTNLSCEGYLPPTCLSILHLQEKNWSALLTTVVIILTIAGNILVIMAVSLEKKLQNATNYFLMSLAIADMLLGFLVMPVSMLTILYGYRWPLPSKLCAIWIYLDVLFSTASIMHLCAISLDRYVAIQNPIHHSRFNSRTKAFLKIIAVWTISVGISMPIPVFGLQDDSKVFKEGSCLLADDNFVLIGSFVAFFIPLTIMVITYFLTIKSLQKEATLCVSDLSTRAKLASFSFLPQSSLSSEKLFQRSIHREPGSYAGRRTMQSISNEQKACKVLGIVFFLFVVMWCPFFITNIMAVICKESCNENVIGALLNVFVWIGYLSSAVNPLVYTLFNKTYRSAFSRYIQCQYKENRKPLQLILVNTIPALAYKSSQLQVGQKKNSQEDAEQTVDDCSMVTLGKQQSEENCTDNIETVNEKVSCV
Serotonin 2 (5-HT2) receptor (Rattus norvegicus), sequence (P30994 whole entry, looked up): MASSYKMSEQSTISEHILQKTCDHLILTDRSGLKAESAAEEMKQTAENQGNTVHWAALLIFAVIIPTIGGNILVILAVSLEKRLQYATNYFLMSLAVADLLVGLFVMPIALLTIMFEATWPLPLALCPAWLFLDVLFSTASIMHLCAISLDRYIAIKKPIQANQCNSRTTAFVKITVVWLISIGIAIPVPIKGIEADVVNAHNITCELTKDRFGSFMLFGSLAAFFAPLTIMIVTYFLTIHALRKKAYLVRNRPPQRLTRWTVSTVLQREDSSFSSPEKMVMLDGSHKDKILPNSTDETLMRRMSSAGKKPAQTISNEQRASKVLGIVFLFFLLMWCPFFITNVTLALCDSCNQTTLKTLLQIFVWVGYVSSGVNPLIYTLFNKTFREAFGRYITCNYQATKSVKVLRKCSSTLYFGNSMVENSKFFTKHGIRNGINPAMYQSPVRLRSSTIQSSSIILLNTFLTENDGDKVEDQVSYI

5-hydroxytryptamine receptor 4 (Rattus norvegicus), sequence (Q62758 whole entry): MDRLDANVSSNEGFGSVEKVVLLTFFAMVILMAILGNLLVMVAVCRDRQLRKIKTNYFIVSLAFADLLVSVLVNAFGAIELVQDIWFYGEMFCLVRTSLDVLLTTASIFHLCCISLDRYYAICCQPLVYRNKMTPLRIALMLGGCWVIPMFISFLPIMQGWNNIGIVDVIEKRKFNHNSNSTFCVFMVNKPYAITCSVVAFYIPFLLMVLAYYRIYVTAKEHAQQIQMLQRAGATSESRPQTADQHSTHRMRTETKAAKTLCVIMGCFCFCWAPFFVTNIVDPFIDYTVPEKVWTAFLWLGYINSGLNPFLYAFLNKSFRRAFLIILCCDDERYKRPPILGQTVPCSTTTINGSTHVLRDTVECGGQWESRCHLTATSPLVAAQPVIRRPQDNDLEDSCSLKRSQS

CC(C)n1cc(C(=O)NC2CC3CCC(C2)N3C)c2ccccc21 (stereo not drawn)
Relaxation [1]: 25.3%

CCN(CC)CCNC(=O)c1nn(C(C)C)c2ccccc12
Relaxation [1]: 26.8%

CCn1cc(C(=O)NC2CC3CCC(C2)N3C)c2ccccc21 (stereo not drawn)
Relaxation [1]: 44.8%

CC(C)n1nc(C(=O)NC2CCN(CCc3ccccc3)CC2)c2ccccc21
Relaxation [1]: 1.3% | pKb [2]: 7.68

CC(C)C(=O)NC1CCN(CCNC(=O)c2nn(C(C)C)c3ccccc23)CC1
Relaxation [3]: 45% | Relaxation [4]: 9% | Relaxation [5]: 34.8%

CN1C2CCC1CC(NC(=O)c1c[nH]c3ccccc13)C2 (stereo not drawn)
Relaxation [1]: 60%

CC(C)n1nc(C(=O)NCCN2CCCCCC2)c2ccccc21
Relaxation [3]: 52% | Relaxation [1]: 4.8% | pKi [6]: 5

CN1C2CCCC1CC(NC(=O)c1nn(C)c3ccccc13)C2 (stereo not drawn)
Relaxation [7]: 21%

CCC(C)n1cc(C(=O)NC2CC3CCC(C2)N3C)c2ccccc21 (stereo not drawn)
Relaxation [1]: 57.8%

CCCn1cc(C(=O)NC2CC3CCC(C2)N3C)c2ccccc21 (stereo not drawn)
Relaxation [1]: 34.3%

CC(C)n1nc(C(=O)NCCN2CCC(NC(=O)c3ccccc3)CC2)c2ccccc21
Relaxation [3]: 50% | Relaxation [4]: 14.7% | Relaxation [1]: 2% | Relaxation [5]: 34.3%

CC(C)n1nc(C(=O)NC2CCNCC2)c2ccccc21
Relaxation [1]: 32%

CC(C)n1nc(C(=O)NCCN2CCc3ccccc3C2)c2ccccc21
Relaxation [3]: 41% | Relaxation [1]: 20.3%

CC(C)n1nc(C(=O)NCCN2CCN(Cc3ccccc3)CC2)c2ccccc21
Relaxation [1]: 9.1%

CC(C)n1nc(C(=O)NC2CCN(Cc3ccccc3)CC2)c2ccccc21
Relaxation [4]: 24.5% | Relaxation [8]: 23.3% | pKb [9]: 5.5 | Relaxation [1]: 3.85% | pKi [6]: < 4 | pKb [2]: < 5 | Relaxation [5]: 38.5%

CN1C2CCC1CC(NC(=O)n1c(=O)n(C)c3ccccc31)C2 (stereo not drawn)
Relaxation [1]: 7.3%

CC(C)n1nc(C(=O)NCCN2CCC(NS(C)(=O)=O)CC2)c2ccccc21
Relaxation [3]: 29% | Relaxation [1]: 7.3%

CCCC(=O)NC1CCN(CCNC(=O)c2nn(C(C)C)c3ccccc23)CC1
Relaxation [3]: 51% | Relaxation [4]: 26.5%

CC(C)n1nc(C(=O)NC2CCN(CCN3C(=O)c4ccccc4C3=O)CC2)c2ccccc21
pKb [9]: < 5 | Relaxation [1]: 7.5%

CC(C)n1nc(C(=O)NC2CC3CCC(C2)N3CCCOc2ccc(F)cc2)c2ccccc21 (stereo not drawn)
Relaxation [4]: 22.2% | Relaxation [1]: 17.7%

CC(C)n1nc(C(=O)NCCN2CCC(Cc3ccccc3)CC2)c2ccccc21
Relaxation [3]: 26% | Relaxation [4]: 42% | Relaxation [1]: 16.4%

CN1C2CCC1CC(NC(=O)c1n[nH]c3ccccc13)C2 (stereo not drawn)
Relaxation [7]: 50.5%

CC(C)n1nc(C(=O)NCCN2CCC(NC(=O)Cc3ccccc3)CC2)c2ccccc21
Relaxation [3]: 39% | Relaxation [4]: 23.7% | Relaxation [1]: 5.6%

CC(C)n1c(=O)n(C(=O)NC2CCN(CCCOc3ccc(F)cc3)CC2)c2ccccc21
Relaxation [4]: 62%

CC(C)n1nc(C(=O)NC2CCN(CCCOc3ccc(F)cc3)CC2)c2ccccc21
Relaxation [4]: 15.7% | Relaxation [8]: 36% | pKb [9]: 6.8 | Relaxation [1]: 7.5% | pKi [6]: 7.69 | pKb [2]: 6.7

CC(C)n1nc(C(=O)NCCN2CCC(NC(=O)OCc3ccccc3)CC2)c2ccccc21
Relaxation [3]: 21% | Relaxation [1]: 2.8% | pKi [6]: 5.9 | pKb [2]: < 5

CC(C)n1nc(C(=O)NCCN2CCCC2)c2ccccc21
Relaxation [3]: 51% | Relaxation [1]: 4.3% | pKi [6]: < 4

CC(C)n1nc(C(=O)NC2CCN(CCCc3ccccc3)CC2)c2ccccc21
Relaxation [1]: 3.7% | pKb [2]: 5.8

CC(C)n1nc(C(=O)NCCN2CCOCC2)c2ccccc21
Relaxation [4]: 42.3% | Relaxation [1]: 19.8%

COc1cc(N)c(Cl)cc1C(=O)NC1CC2CCC(C1)N2C (stereo not drawn)
Relaxation [1]: 5.4% | Relaxation [7]: 2.8%

CCn1c(=O)n(C(=O)NC2CC3CCC(C2)N3C)c2ccccc21 (stereo not drawn)
Relaxation [8]: 37.5%

CC(C)n1nc(C(=O)NCCN2CCC(NC(=O)Nc3ccccc3)CC2)c2ccccc21
Relaxation [3]: 33.7% | Relaxation [1]: 11%

CC(C)n1nc(C(=O)NCCN2CCC(NC(=O)Nc3ccc(F)cc3)CC2)c2ccccc21
Relaxation [3]: 45.5% | Relaxation [4]: 44.8% | Relaxation [1]: 6.3%

CN1C2CCC1CC(NC(=O)c1cccc3ccccc13)C2 (stereo not drawn)
Relaxation [7]: 76.5%

CC(C)n1nc(C(=O)NC2CCN(CCNC(=O)c3ccccc3)CC2)c2ccccc21
Relaxation [4]: 28% | Relaxation [1]: 6% | pKi [6]: 6.62 | pKb [2]: 5.8

CN1[C@@H]2CC[C@H]1C[C@@H](OC(=O)c1c[nH]c3ccccc13)C2
Relaxation [1]: 33.9% | Relaxation [7]: 26.4%

CCC(C)n1c(=O)n(C(=O)NC2CC3CCC(C2)N3C)c2ccccc21 (stereo not drawn)
Relaxation [1]: 8.8%

CC(C)n1nc(C(=O)NCCN2CCC(NC(=O)C34C[C@H]5C[C@@H](C3)C[C@@H](C4)C5)CC2)c2ccccc21
Relaxation [3]: 27% | Relaxation [4]: 11% | Relaxation [8]: 23.2% | pKi [6]: 4.3 | Relaxation [5]: 48.1%

CC(=O)NC1CCN(CCNC(=O)c2nn(C(C)C)c3ccccc23)CC1
Relaxation [3]: 19.1% | Relaxation [8]: 33.5% | Relaxation [1]: 6.8% | pKi [6]: < 4 | Relaxation [5]: 51.3%

CC(C)n1nc(C(=O)NC2CCN(CCNS(C)(=O)=O)CC2)c2ccccc21
Relaxation [4]: 16% | Relaxation [1]: 6.8% | pKi [6]: < 4 | pKb [2]: < 5

CCC(C)n1nc(C(=O)NC2CC3CCC(C2)N3C)c2ccccc21 (stereo not drawn)
Relaxation [8]: 46.3%

CN1C2CCC1CC(NC(=O)c1cn(C)c3ccccc13)C2 (stereo not drawn)
Relaxation [1]: 47.3%

CC(C)n1nc(C(=O)NC2CCN(CCCCCc3ccccc3)CC2)c2ccccc21
Relaxation [1]: 43.7%

CCC(=O)NC1CCN(CCNC(=O)c2nn(C(C)C)c3ccccc23)CC1
Relaxation [3]: 36% | Relaxation [4]: 11.3%

CC(C)n1nc(C(=O)NCCN2CCN(C(=O)c3ccccc3)CC2)c2ccccc21
Relaxation [1]: 19.8%

CC(C)n1c(=O)n(C(=O)NC2CCN(C)CC2)c2ccccc21
Relaxation [4]: 40.8% | Relaxation [1]: 7.5%

CC(C)n1nc(C(=O)NC2CCN(CCNC(=O)C34C[C@H]5C[C@@H](C3)C[C@@H](C4)C5)CC2)c2ccccc21
Relaxation [4]: 38.5% | Relaxation [1]: 1%

CCCCC(=O)NC1CCN(CCNC(=O)c2nn(C(C)C)c3ccccc23)CC1
Relaxation [3]: 38% | Relaxation [4]: 25.6% | Relaxation [5]: 51%

CC(C)n1nc(C(=O)NCCN2CCC(NC(=O)C(C)(C)C)CC2)c2ccccc21
Relaxation [3]: 30% | Relaxation [4]: 7.8% | Relaxation [8]: 35% | Relaxation [1]: 3.3% | Relaxation [5]: 50.5%

CC(C)n1nc(C(=O)NCCN2CCC(NC(=O)NCc3ccccc3)CC2)c2ccccc21
Relaxation [3]: 30% | Relaxation [1]: 3.3%

CC(C)n1nc(C(=O)NCCCCN2CCCCC2)c2ccccc21
Relaxation [3]: 49% | Relaxation [4]: 43.3% | Relaxation [1]: 3.3% | pKi [6]: 5.2

CC(C)n1nc(C(=O)NC2CCN(CCCCc3ccccc3)CC2)c2ccccc21
Relaxation [1]: 4% | pKb [2]: 5.6

CCCn1c(=O)n(C(=O)NC2CC3CCC(C2)N3C)c2ccccc21 (stereo not drawn)
Relaxation [8]: 30.7% | Relaxation [1]: 4.3%

CCn1nc(C(=O)NC2CC3CCC(C2)N3C)c2ccccc21 (stereo not drawn)
Relaxation [1]: 6.7%

CCCn1nc(C(=O)NC2CC3CCC(C2)N3C)c2ccccc21 (stereo not drawn)
Relaxation [1]: 2.5%

CC(C)n1c(=O)n(C(=O)NC2CC3CCC(C2)N3CCCOc2ccc(F)cc2)c2ccccc21 (stereo not drawn)
Relaxation [4]: 29.5% | Relaxation [1]: 2.1%

CC(C)n1nc(C(=O)NCCN2CCC(N)CC2)c2ccccc21
Relaxation [3]: 41% | Relaxation [1]: 36.8%
